Our source for the MIC values is ChEMBL document CHEMBL4316612, “Synthesis of novel dihydrotriazine derivatives bearing 1,3-diaryl pyrazole moieties as potential antibacterial agents” (Bioorg Med Chem Lett, 2019).

Each structure is given as a SMILES string. ≈ marks a conversion by molar mass, not a printed value.

Holding throughout (type): functional
In assay [1] the test system is Staphylococcus aureus. Put plainly: Antibacterial activity against quinolone-resistant Staphylococcus aureus CCARM 3519 after 24 hrs by microtiter ELISA. Conditions: CCARM 3519, 24 h. Put shortly:
(§1)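 Broth microdilution MIC. Bacteria grown to mid-log phase in Mueller-Hinton broth, diluted 1000-fold, and inoculated at 10^5 CFU/mL. Compounds in DMSO (final ≤0.05%) were given as two-fold serial dilutions, final 64-0.25 µg/mL. Plates were incubated 24 h at 37 °C and growth read at 650 nm. MIC is the lowest concentration giving complete growth inhibition. Three independent experiments; oxacillin and norfloxacin served as positive controls.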

Assay [2] deals with Staphylococcus aureus. Put plainly: Antibacterial activity against Staphylococcus aureus RN4220 after 24 hrs by microtiter ELISA. Conditions: RN4220, 24 h. The procedure, abridged:
as §1

Assay [3] concerns Staphylococcus aureus. Put plainly: Antibacterial activity against methicillin-resistant Staphylococcus aureus CCARM 3506 after 24 hrs by microtiter ELISA. Conditions: CCARM 3506, 24 h. Put shortly: as §1
Another assay has as its system Escherichia coli. Put plainly: Antibacterial activity against Escherichia coli KCTC 1924 after 24 hrs by microtiter ELISA. As to conditions: KCTC 1924, 24 h. Put shortly:
(§2)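 Two-fold serial broth dilution in Mueller-Hinton broth, final 64-0.25 µg/mL; compounds in DMSO (final ≤0.05%). Mid-log cultures diluted 1000-fold, inoculum 10^5 CFU/mL; oxacillin and norfloxacin as positive controls. After 24 h at 37 °C, growth read at 650 nm on a microtiter ELISA reader; MIC = lowest level giving complete growth inhibition. Run three times.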

Assay [4] relates to Staphylococcus aureus. Put plainly: Antibacterial activity against quinolone-resistant Staphylococcus aureus CCARM 3505 after 24 hrs by microtiter ELISA. As to conditions: CCARM 3505, 24 h. Put shortly: as §1
In the next assay the test system is Streptococcus mutans. Put plainly: Antibacterial activity against Streptococcus mutans 3289 after 24 hrs by microtiter ELISA. As to conditions: Streptococcus mutans, 3289, 24 h. The procedure, abridged:
as §2

The next assay relates to Candida albicans. Put plainly: Antifungal activity against Candida albicans 7535 after 24 hrs by microtiter ELISA. As to conditions: Candida albicans, 7535, 24 h. The procedure, abridged: as §2
Assay [5] deals with Staphylococcus aureus. Put plainly: Antibacterial activity against methicillin-resistant Staphylococcus aureus CCARM 3167 after 24 hrs by microtiter ELISA. As to conditions: CCARM 3167, 24 h. Put shortly: as §1

Regarding `Cc1ccc(-c2nn(-c3ccccc3)cc2C2N=C(N)NC(N3CCOCC3)=N2)cc1` (centres undefined), the minimum inhibitory concentration (MIC) against Staphylococcus aureus [1] was found to be 64 µg/mL (≈ 154 µM); in the assay with Staphylococcus aureus [2] it was 64 µg/mL (≈ 154 µM); against Staphylococcus aureus [3], 32 µg/mL (≈ 77 µM); against Escherichia coli, 64 µg/mL (≈ 154 µM); against Staphylococcus aureus [4], 64 µg/mL (≈ 154 µM); against Streptococcus mutans, 64 µg/mL (≈ 154 µM). The results for the MIC against Candida albicans and with Staphylococcus aureus [5] were 64 µg/mL (≈ 154 µM) and 32 µg/mL (≈ 77 µM), respectively.

As for `NC1=NC(c2cn(-c3ccc([N+](=O)[O-])cc3[N+](=O)[O-])nc2-c2ccc(Cl)cc2Cl)N=C(N2CCOCC2)N1` (centres undefined), the minimum inhibitory concentration (MIC) in the assay with Staphylococcus aureus [1] stood at 16 µg/mL (≈ 28.6 µM); against Staphylococcus aureus [2] it was 16 µg/mL (≈ 28.6 µM); against Staphylococcus aureus [3] it was 8 µg/mL (≈ 14.3 µM); in the assay with Escherichia coli, 8 µg/mL (≈ 14.3 µM); with Staphylococcus aureus [4], 8 µg/mL (≈ 14.3 µM); against Streptococcus mutans it was 16 µg/mL (≈ 28.6 µM). Besides, the MIC in the assay with Candida albicans and against Staphylococcus aureus [5] was 8 µg/mL (≈ 14.3 µM) in each case.

`Cc1ccc(-c2nn(-c3ccc([N+](=O)[O-])cc3[N+](=O)[O-])cc2C2N=C(N)NC(N(C)C)=N2)cc1` (centres undefined): the MIC in the assay with Staphylococcus aureus [1] was 16 µg/mL (≈ 34.5 µM); in the assay with Staphylococcus aureus [2], 16 µg/mL (≈ 34.5 µM); against Staphylococcus aureus [3] it was 8 µg/mL (≈ 17.3 µM); in the assay on Escherichia coli, 16 µg/mL (≈ 34.5 µM); against Staphylococcus aureus [4], 8 µg/mL (≈ 17.3 µM); in the assay on Streptococcus mutans, 16 µg/mL (≈ 34.5 µM). Moreover, the MIC against Candida albicans is 64 µg/mL (≈ 138 µM); in the assay on Staphylococcus aureus [5], 8 µg/mL (≈ 17.3 µM).

Regarding `CN(C)C1=NC(c2cn(-c3ccccc3)nc2-c2ccc(Br)cc2)N=C(N)N1` (centres undefined), the MIC with Staphylococcus aureus [1] was 16 µg/mL (≈ 36.5 µM); in the assay on Staphylococcus aureus [2] it was 8 µg/mL (≈ 18.3 µM); against Staphylococcus aureus [3] it was 4 µg/mL (≈ 9.13 µM); in the assay on Escherichia coli, 8 µg/mL (≈ 18.3 µM); in the assay on Staphylococcus aureus [4] it was 16 µg/mL (≈ 36.5 µM); against Streptococcus mutans it was 16 µg/mL (≈ 36.5 µM). Further, the minimum inhibitory concentration (MIC) against Candida albicans was found to be 8 µg/mL (≈ 18.3 µM); against Staphylococcus aureus [5] it was 4 µg/mL (≈ 9.13 µM).

Take `CN(C)C1=NC(c2cn(-c3ccc([N+](=O)[O-])cc3[N+](=O)[O-])nc2-c2ccccc2[N+](=O)[O-])N=C(N)N1` (centres undefined): the MIC with Staphylococcus aureus [1], in the assay with Staphylococcus aureus [2], with Staphylococcus aureus [3], in the assay on Escherichia coli, in the assay on Staphylococcus aureus [4] and against Streptococcus mutans was greater than 64 µg/mL in each case. Further, the MIC in the assay on Candida albicans and in the assay with Staphylococcus aureus [5] was greater than 64 µg/mL throughout.

Take `OC(Cn1cncn1)(Cn1cncn1)c1ccc(F)cc1F` [FLUCONAZOLE]: the lowest concentration to inhibit growth in the assay on Candida albicans (MIC) was 1 µg/mL (≈ 3.27 µM).

As to `CN(C)C1=NC(c2cn(-c3ccc([N+](=O)[O-])cc3[N+](=O)[O-])nc2-c2ccccc2Br)N=C(N)N1` (centres undefined), the minimum inhibitory concentration (MIC) in the assay on Staphylococcus aureus [1] is 64 µg/mL (≈ 121 µM); in the assay on Staphylococcus aureus [2] it was 32 µg/mL (≈ 60.6 µM); against Staphylococcus aureus [3] it was 32 µg/mL (≈ 60.6 µM); against Escherichia coli it was 32 µg/mL (≈ 60.6 µM); against Staphylococcus aureus [4], 32 µg/mL (≈ 60.6 µM); with Streptococcus mutans, 32 µg/mL (≈ 60.6 µM). Moreover, the results for the minimum inhibitory concentration (MIC) in the assay with Candida albicans and against Staphylococcus aureus [5] were 64 µg/mL (≈ 121 µM) and 32 µg/mL (≈ 60.6 µM), respectively.

As for `Cc1onc(-c2ccccc2)c1C(=O)N[C@@H]1C(=O)N2[C@@H]1SC(C)(C)[C@@H]2C(=O)O` [OXACILLIN], the minimal inhibitory concentration (MIC) against Staphylococcus aureus [1] was 1 µg/mL (≈ 2.49 µM); against Staphylococcus aureus [3], greater than 64 µg/mL; in the assay on Staphylococcus aureus [4], 1 µg/mL (≈ 2.49 µM); against Staphylococcus aureus [5], greater than 64 µg/mL.

`CN(C)C1=NC(c2cn(-c3ccc([N+](=O)[O-])cc3[N+](=O)[O-])nc2-c2ccccc2F)N=C(N)N1` (centres undefined): the minimum inhibitory concentration (MIC) was 64 µg/mL (≈ 137 µM) against Staphylococcus aureus [1]; 64 µg/mL (≈ 137 µM) against Staphylococcus aureus [2]; 32 µg/mL (≈ 68.5 µM) against Staphylococcus aureus [3]; 32 µg/mL (≈ 68.5 µM) against Escherichia coli; 64 µg/mL (≈ 137 µM) in the assay with Staphylococcus aureus [4]; 64 µg/mL (≈ 137 µM) in the assay on Streptococcus mutans. In addition, the minimum inhibitory concentration (MIC) with Candida albicans worked out at 32 µg/mL (≈ 68.5 µM); against Staphylococcus aureus [5], 64 µg/mL (≈ 137 µM).

Turning to `CN(C)C1=NC(c2cn(-c3ccc([N+](=O)[O-])cc3[N+](=O)[O-])nc2-c2ccccc2Cl)N=C(N)N1` (centres undefined), the minimum inhibitory concentration (MIC) was 64 µg/mL (≈ 132 µM) against Staphylococcus aureus [1]; 32 µg/mL (≈ 66.1 µM) in the assay on Staphylococcus aureus [2]; 64 µg/mL (≈ 132 µM) against Staphylococcus aureus [3]; 32 µg/mL (≈ 66.1 µM) in the assay with Escherichia coli; 32 µg/mL (≈ 66.1 µM) against Staphylococcus aureus [4]; 64 µg/mL (≈ 132 µM) in the assay with Streptococcus mutans. Also, the MIC in the assay with Candida albicans was determined as 64 µg/mL (≈ 132 µM); in the assay on Staphylococcus aureus [5] it was 32 µg/mL (≈ 66.1 µM).

Take `COc1c(N2CCNC(C)C2)c(F)cc2c(=O)c(C(=O)O)cn(C3CC3)c12` (centres undefined) [GATIFLOXACIN]: the MIC turned out to be 4 µg/mL (≈ 10.7 µM) in the assay on Staphylococcus aureus [1]; 0.25 µg/mL (≈ 0.666 µM) against Staphylococcus aureus [2]; 2 µg/mL (≈ 5.33 µM) against Staphylococcus aureus [3]; 2 µg/mL (≈ 5.33 µM) against Escherichia coli; 8 µg/mL (≈ 21.3 µM) in the assay on Staphylococcus aureus [4]; 0.25 µg/mL (≈ 0.666 µM) against Streptococcus mutans. The molecule also displayed a minimum inhibitory concentration (MIC) against Staphylococcus aureus [5] of 2 µg/mL (≈ 5.33 µM).

As to `NC1=NC(c2cn(-c3ccccc3)nc2-c2ccc(Br)cc2)N=C(N2CCOCC2)N1` (centres undefined), the minimum inhibitory concentration (MIC) against Staphylococcus aureus [1] is 8 µg/mL (≈ 16.7 µM); with Staphylococcus aureus [2], 8 µg/mL (≈ 16.7 µM); against Staphylococcus aureus [3], 4 µg/mL (≈ 8.33 µM); against Escherichia coli it was 16 µg/mL (≈ 33.3 µM); with Staphylococcus aureus [4] it was 16 µg/mL (≈ 33.3 µM); in the assay on Streptococcus mutans it was 32 µg/mL (≈ 66.6 µM). For the same molecule, the MIC against Candida albicans came out at 16 µg/mL (≈ 33.3 µM); in the assay on Staphylococcus aureus [5], 8 µg/mL (≈ 16.7 µM).
